Data set [1] concerns Mus musculus. Description: Antiinflammatory activity in mouse assessed as inhibition of picryl chloride-induced contact hypersensitivity reaction at 10 mg/kg, po administered 30 mins prior to picryl chloride challenge. Type of data set: functional, organism-based. The gist of the method:
(§1)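 Mice sensitized with picryl chloride one week before the study. Oral dose given 30 min before picryl chloride challenge. Data are mean ± SEM, n = 5/group, analysed by Dunnett's test.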

The test system of data set [2] is Mus musculus. Description: Antiinflammatory activity in ICR mouse assessed as inhibition of picryl chloride-induced contact hypersensitivity reaction administered topically on left ear after 24 hrs. Type of data set: functional. The gist of the method:
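Mice sensitized with picryl chloride; test agent applied topically at 0.1 mg/ear in acetone. Percent inhibition is the drug-treated group's percent response relative to the control group, n = 5, reported as the mean of 5 animals.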

The subject of data set [3] is Mus musculus. Description: Antipruritic activity in mouse assessed as inhibition of substance P-induced pruritus at 30 mg/kg administered 30 mins prior to substance P challenge measured over 60 mins. Type of data set: functional, organism-based. The gist of the method:
(§2)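 Oral dose given 30 min before substance P challenge. Scratches counted over 60 min. Data are mean ± SEM, n = 7–8/group, analysed by Dunnett's test.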

Data set [4] is described as follows: Antioxidant activity assessed as suppression of H2O2/cobalt2+-mediated hydroxyl radical formation by luminol-based […] assay. Type of data set: physicochemical.
Data set [5] is described as follows: Antioxidant activity assessed as suppression of H2O2/DETAPAC-Fe2+-mediated hydroxyl radical formation by measuring oxidation of dihydrorhodamine after 5 mins by fluorescence assay. In kind it is physicochemical.
Data set [6] is described as follows: Solubility of the compound in phosphate buffer solution at pH 7.4. In kind it is physicochemical. The gist of the method:
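Solubility taken as the amount dissolved in phosphate buffer solution at pH 7.4, in […].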

Data set [7] has as its system Liver microsome. Nature of the data set: Metabolic stability in human liver microsomal fraction assessed per mg of protein. In kind it is ADME. The conditions noted are these: microsomes. In a few lines:
(§3)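 Metabolic stability measured in human or rat liver microsomal fraction. Reported as mL/min/mg protein.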

Data set [8] concerns Liver microsome. Description: Metabolic stability in rat liver microsomal fraction assessed per mg of protein. Type of data set: ADME. The conditions noted are these: microsomes. The gist of the method:
as §3

The nature of data set [9]: Apparent permeability in human Caco2 cells. Type of data set: ADME, cell-based. The conditions noted are these: Caco-2. The gist of the method:
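Caco-2 monolayer permeability reported as apparent permeability (Papp), in units of 10^-6 cm/s.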
(In general: Caco-2 monolayers are a common model of the intestinal barrier.)

The nature of data set [10]: Clearance in mouse at 1 mg/kg, iv. The conditions noted are these: in vivo. Type of data set: ADME, organism-based. In a few lines: (§4)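 Mouse plasma PK after a single 1 mg/kg iv injection. Clearance (mL/min/kg) and steady-state volume of distribution (L/kg) derived from the plasma concentration profile.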
The nature of data set [11]: Volume of distribution at steady state in mouse at 1 mg/kg, iv. The conditions noted are these: in vivo, read-out: Vdss. In kind it is ADME, organism-based. The gist of the method:
as §4

Data set [12] can be described thus: AUC in mouse at 1 mg/kg, iv. Type of data set: ADME, organism-based. The note with it: in vivo. The gist of the method:
(§5)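 Mouse pharmacokinetic study with single dosing, intravenous at 1 mg/kg or oral at 10 mg/kg. Plasma drug concentrations were measured, and AUC was taken from the plasma concentration curve. The same study also gave CL and Vdss (iv), Cmax (po) and oral bioavailability.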

A short description of data set [13]: AUC in mouse at 10 mg/kg, po. In kind it is ADME, organism-based. The conditions noted are these: in vivo. The gist of the method:
as §5

Data set [14] can be described thus: Cmax in mouse at 10 mg/kg, po. Type of data set: ADME, organism-based. Also noted: dose 10 mg/kg, route oral. The note with it: in vivo. The gist of the method: (§6)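 Mouse plasma PK after 10 mg/kg oral dosing. Cmax in ng/mL. Bioavailability derived from oral AUC compared with AUC after a 1 mg/kg iv dose.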
Data set [15] is described as follows: Oral bioavailability in mouse at 10 mg/kg. Type of data set: ADME, organism-based. The conditions noted are these: in vivo. The gist of the method:
as §6

In data set [16] the test system is Mus musculus. Nature of the data set: Antiinflammatory activity in po dosed mouse assessed as inhibition of picryl chloride-induced contact hypersensitivity reaction administered 30 mins prior to picryl chloride challenge. Type of data set: functional, organism-based. The gist of the method: as §1
Data set [17] relates to Mus musculus. Description: Antipruritic activity in mouse assessed as inhibition of substance P-induced pruritus at 10 mg/kg administered 30 mins prior to substance P challenge measured over 60 mins. In kind it is functional, organism-based. In a few lines: as §2
The target in data set [18] is Dual specificity mitogen-activated protein kinase kinase; MEK1/2 (Homo sapiens) (UniProt P36507+Q02750). Nature of the data set: Inhibition of MEK1/2 (unknown origin). Type of data set: protein assay.
Sequence of Dual specificity mitogen-activated protein kinase kinase; MEK1/2 (Homo sapiens) (P36507 whole entry, looked up): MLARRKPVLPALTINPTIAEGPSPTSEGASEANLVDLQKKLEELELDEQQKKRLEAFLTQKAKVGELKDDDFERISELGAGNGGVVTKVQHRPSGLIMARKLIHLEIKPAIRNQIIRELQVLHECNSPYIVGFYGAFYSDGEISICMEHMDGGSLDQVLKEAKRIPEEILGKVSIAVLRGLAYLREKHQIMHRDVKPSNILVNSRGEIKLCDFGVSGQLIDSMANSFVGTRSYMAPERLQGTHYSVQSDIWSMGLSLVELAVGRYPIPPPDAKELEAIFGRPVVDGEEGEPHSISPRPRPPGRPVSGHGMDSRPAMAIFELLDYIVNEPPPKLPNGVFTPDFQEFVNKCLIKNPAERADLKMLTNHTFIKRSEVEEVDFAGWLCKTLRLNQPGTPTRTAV
Sequence of Dual specificity mitogen-activated protein kinase kinase; MEK1/2 (Homo sapiens) (Q02750 whole entry, looked up): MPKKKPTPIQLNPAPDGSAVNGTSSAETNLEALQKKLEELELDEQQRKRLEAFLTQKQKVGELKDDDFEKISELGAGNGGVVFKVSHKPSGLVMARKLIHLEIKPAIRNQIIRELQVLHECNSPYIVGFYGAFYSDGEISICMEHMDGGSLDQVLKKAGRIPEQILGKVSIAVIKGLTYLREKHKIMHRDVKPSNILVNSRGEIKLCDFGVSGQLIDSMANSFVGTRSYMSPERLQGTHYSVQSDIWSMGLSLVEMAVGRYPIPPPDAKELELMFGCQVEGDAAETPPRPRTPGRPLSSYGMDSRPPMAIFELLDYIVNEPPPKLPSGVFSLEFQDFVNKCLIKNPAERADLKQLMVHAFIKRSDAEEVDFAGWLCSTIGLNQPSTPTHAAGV

A word on the pIC50: it is −log10 of the IC50, conventionally taken in molar units. As a reminder, the solubility is the dissolved amount per volume that the medium holds. High values mean a readily soluble substance, low ones a poorly soluble substance. By Papp is commonly meant the rate of passage across a membrane or cell layer, normalised by area and donor concentration. As a reminder, the clearance is the rate of elimination divided by the concentration. For orientation: AUC means concentration integrated over time. One may read the Cmax as the peak of the concentration-time curve. By bioavailability is commonly meant dose-corrected exposure relative to a reference, in per cent.

pIC50: −log10 of the molar value. ≈ marks a conversion by molar mass, not a printed value. Calls of active or inactive are those of the source. No cut-off for these calls is given here.

Turning to `C[C@]12C=CC(=O)C=C1CC[C@@H]1[C@@H]2[C@@H](O)C[C@@]2(C)[C@H]1CC[C@]2(O)C(=O)CO`, the inhibition result with Mus musculus [1] was “Active”.

In the case of `C=CC[C@@H]1/C=C(\C)C[C@H](C)C[C@H](OC)[C@H]2O[C@@](O)(C(=O)C(=O)N3CCCC[C@H]3C(=O)O[C@H](/C(C)=C/[C@@H]3CC[C@@H](O)[C@H](OC)C3)[C@H](C)[C@@H](O)CC1=O)[C@H](C)C[C@@H]2OC` [TACROLIMUS ANHYDROUS], the “inhibition (INH)” value in the data set on Mus musculus [2] is 53%.

Consider `Cc1cc(C)cc(-n2c(N)c(NC(=O)c3c(C)c(O)c(C)c4c3OC(C)(C)C4)c(=O)n(C)c2=O)c1`, for which the “inhibition (INH)” value in the data set with Mus musculus [2] amounted to 15%.

Regarding `O=c1[nH]c2ccccc2n1CCCN1CCN(C(c2ccccc2)c2ccccc2)CC1`, the inhibition result with Mus musculus [3] is “Active”.

Consider `O=C1O[C@H]([C@@H](O)CO)C(O)=C1O` [ASCORBIC ACID], for which the negative-log IC50 (pIC50) in data set [4] was 4.09; in data set [5], 4.27.

On to `Cc1cccc(-n2c(N)c(NC(=O)c3c(C)c(O)c(C)c4c3OC(C)(C)C4)c(=O)n(C)c2=O)c1`, for which the “inhibition (INH)” value in the data set on Mus musculus [2] stood at 52%. The same compound registered a solubility in data set [6] of 21 µg/mL (≈ 45.2 µM). Also, the Stability in the data set on Liver microsome [7] is 19 µL/min/mg; in the data set with Liver microsome [8] it was below 10 µL/min/mg. Also, the Papp in data set [9] was found to be 14 ×10⁻⁶ cm/s. Also, the clearance in data set [10] is 18 mL/min/kg. Moreover, in [11], the Vd stood at 1 L/kg. Also, the AUC in data set [12] came out at 927 ng·h/mL; in [13] it was 1100 ng·h/mL. Further, the concentration in [14] peaked (Cmax) at 511 ng/mL. In data set [15], this compound gave a bioavailability of 12%. The inhibition result in the data set on Mus musculus [16] is “Dose-dependent effect”. Also, the inhibition entry (with Mus musculus [17]; in data set [18]) was “Active” each time. Further, in data set [4], the pIC50 is 5.07.

As for `CCOc1cccc(-n2c(N)c(NC(=O)c3c(C)c(O)c(C)c4c3OC(C)(C)C4)c(=O)n(C)c2=O)c1`, in the data set with Mus musculus [2], the “inhibition (INH)” value worked out at 16%.

Consider `Cc1c(C)c2c(c(C)c1O)CC[C@@](C)(C(=O)Nc1c(N)n(-c3ccccc3)c(=O)n(C)c1=O)O2`, for which the negative logarithm of the IC50 (pIC50) in [4] is 4.92; in data set [5], 4.36.

As to `CCc1cccc(-n2c(N)c(NC(=O)c3c(C)c(O)c(C)c4c3OC(C)(C)C4)c(=O)n(C)c2=O)c1`, the “inhibition (INH)” value in the data set with Mus musculus [2] is 14%.

`Cc1c(O)c(C)c(C(=O)Nc2c(N)n(-c3cccc(C(=O)O)c3)c(=O)n(C)c2=O)c2c1CC(C)(C)O2`: in the data set with Mus musculus [2], the “inhibition (INH)” value was determined as 9%.

Consider `Cc1c(C)c2c(c(C)c1O)CCC(C)(C(=O)O)O2` (stereo unspecified) [TROLOX], for which the values for the negative logarithm of the IC50 (pIC50) in data set [4] and in [5] were 5.01 and 4.62, respectively.

For the compound `Cc1c(O)c(C)c(C(=O)Nc2c(N)n(-c3cccc(F)c3)c(=O)n(C)c2=O)c2c1CC(C)(C)O2`, the “inhibition (INH)” value with Mus musculus [2] is 10%.

With `Cc1ccc(-n2c(N)c(NC(=O)c3c(C)c(O)c(C)c4c3OC(C)(C)C4)c(=O)n(C)c2=O)cc1`, in the data set on Mus musculus [2], the “inhibition (INH)” value is 30%.

For `Cc1ccc(-n2c(N)c(NC(=O)c3c(C)c(O)c(C)c4c3OC(C)(C)C4)c(=O)n(C)c2=O)cc1C`, the “inhibition (INH)” value in the data set on Mus musculus [2] is recorded as 45%.

Values taken from ChEMBL document CHEMBL3763157, “Synthesis and biological evaluation of novel orally available 1-phenyl-6-aminouracils containing dimethyldihydrobenzofuranol structure for the treatment of allergic skin diseases” (Bioorg Med Chem Lett, 2016).
